The values below come from ChEMBL document CHEMBL2163314, “Potent aminocyclitol glucocerebrosidase inhibitors are subnanomolar pharmacological chaperones for treating gaucher disease” (J Med Chem, 2012).

The structures appear in SMILES notation. Where a chain is given by its changes, count along the chain named. Activity calls are given as the source filed them. The rule behind the calls is not given here.

Data set [1] has as its system T1, Lysosomal acid glucosylceramidase (Homo sapiens), P04062 [N409S].
T1 sequence (whole entry): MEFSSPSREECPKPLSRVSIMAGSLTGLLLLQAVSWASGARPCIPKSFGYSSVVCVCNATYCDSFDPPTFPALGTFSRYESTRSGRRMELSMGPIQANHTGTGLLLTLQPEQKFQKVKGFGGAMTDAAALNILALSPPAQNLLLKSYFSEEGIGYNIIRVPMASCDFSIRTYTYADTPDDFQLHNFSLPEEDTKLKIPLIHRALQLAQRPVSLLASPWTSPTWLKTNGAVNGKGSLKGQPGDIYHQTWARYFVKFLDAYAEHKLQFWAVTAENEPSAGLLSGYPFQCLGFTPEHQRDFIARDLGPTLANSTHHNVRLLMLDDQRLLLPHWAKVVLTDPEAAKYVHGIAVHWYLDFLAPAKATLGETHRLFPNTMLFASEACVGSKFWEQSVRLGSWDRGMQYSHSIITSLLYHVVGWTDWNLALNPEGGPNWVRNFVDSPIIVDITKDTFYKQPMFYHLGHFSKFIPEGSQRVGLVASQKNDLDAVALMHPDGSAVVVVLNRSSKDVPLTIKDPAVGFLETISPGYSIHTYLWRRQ
Description: Agonist activity at glucosylceramidase N370S mutant in lymphoblast obtained from gauchers patient using 4-methylumbelliferyl-beta-D-glucopyranoside as substrate preincubated at 1 to 5000 nM for 3 days measured 2 hrs post substrate addition by fluorescence assay relative to untreated control. The class given is functional. Put shortly:
(§1)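 Patient-derived N370S homozygous lymphoblasts (RPMI-1640, 15% FBS, 37 °C, 5% CO2; passages 5–16) seeded at 2 × 10^5 cells/well, exposed to compound for 3 days. Cells washed in PBS and lysed in water by sonication. Homogenate incubated with 6 mM 4-MU-β-glucoside in 0.1 M citrate phosphate pH 5.2 with 0.25% taurocholate and 0.1% Triton X-100, 37 °C, 2 h. Fluorescence read at 355/460 nm; activity normalized to untreated cells; triplicate.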

Data set [2] deals with T2, Lysosomal acid glucosylceramidase (Homo sapiens) (UniProt P04062).
T2 sequence (whole entry): T1 sequence (whole entry) with S409N
To be noted: 50 uM.

Data set [3] concerns the target T3, Beta-galactosidase (Bos taurus) (UniProt Q58D55).
T3 sequence (whole entry): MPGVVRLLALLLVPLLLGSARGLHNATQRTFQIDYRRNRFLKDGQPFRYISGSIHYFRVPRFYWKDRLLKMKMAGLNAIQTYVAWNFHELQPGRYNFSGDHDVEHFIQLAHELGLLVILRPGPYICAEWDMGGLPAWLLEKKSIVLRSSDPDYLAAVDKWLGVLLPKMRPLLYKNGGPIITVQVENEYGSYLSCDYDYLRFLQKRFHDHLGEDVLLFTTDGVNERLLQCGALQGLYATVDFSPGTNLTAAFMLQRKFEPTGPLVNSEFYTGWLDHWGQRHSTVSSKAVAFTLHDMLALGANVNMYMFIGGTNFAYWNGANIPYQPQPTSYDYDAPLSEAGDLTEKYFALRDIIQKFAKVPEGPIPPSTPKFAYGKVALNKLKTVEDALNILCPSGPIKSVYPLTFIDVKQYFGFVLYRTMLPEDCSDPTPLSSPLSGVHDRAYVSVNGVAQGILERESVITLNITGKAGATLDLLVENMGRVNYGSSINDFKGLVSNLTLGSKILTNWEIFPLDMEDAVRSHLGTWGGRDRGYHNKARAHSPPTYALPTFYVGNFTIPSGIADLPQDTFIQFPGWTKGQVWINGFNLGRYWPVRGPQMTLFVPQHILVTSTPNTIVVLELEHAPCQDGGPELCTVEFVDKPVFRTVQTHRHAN
Kind of data set: Inhibition of bovine liver beta-galactosidase at 100 uM.

Data set [4] is described as follows: Cytotoxicity against human fibroblasts at 5 uM. As to conditions: fibroblast. It is filed as cell-based.
For data set [5], the target named is T4, Ceramide glucosyltransferase (Mus musculus) (UniProt O88693).
T4 sequence (whole entry): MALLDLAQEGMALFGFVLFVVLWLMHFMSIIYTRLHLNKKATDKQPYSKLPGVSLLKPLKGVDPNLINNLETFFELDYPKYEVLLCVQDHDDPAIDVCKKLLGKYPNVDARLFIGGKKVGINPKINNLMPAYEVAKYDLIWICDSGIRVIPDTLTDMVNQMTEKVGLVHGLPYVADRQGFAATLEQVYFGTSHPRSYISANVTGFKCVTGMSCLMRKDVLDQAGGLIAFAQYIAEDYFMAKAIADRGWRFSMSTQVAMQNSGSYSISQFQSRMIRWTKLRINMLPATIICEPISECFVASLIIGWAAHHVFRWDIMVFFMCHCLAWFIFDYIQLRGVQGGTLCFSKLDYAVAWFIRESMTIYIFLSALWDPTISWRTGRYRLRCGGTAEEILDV
Kind of data set: Inhibition of GCS activity in mouse tissue homogenate at 250 uM.

In data set [6] the target is T4, Ceramide glucosyltransferase (Mus musculus). Description: Inhibition of GCS activity in mouse tissue homogenate at 50 uM.
Data set [7] relates to T1, Lysosomal acid glucosylceramidase (Homo sapiens), P04062 [N409S]. Kind of data set: Agonist activity at glucosylceramidase N370S mutant in lymphoblast obtained from Gaucher disease patient using 4-methylumbelliferyl-beta-D-glucopyranoside as substrate preincubated at 1 uM for 3 days measured 2 hrs post substrate addition by fluorescence assay relative to untreated control. The class given is functional. In short, it runs like this:
as §1

The nature of data set [8]: Agonist activity at glucosylceramidase […] mutant in lymphoblast obtained from Gaucher disease patient using 4-methylumbelliferyl-beta-D-glucopyranoside as substrate preincubated at 100 nM for 3 days measured 2 hrs post substrate addition by fluorescence assay relative to untreated control. It is filed as functional, Homo sapiens. In short, it runs like this:
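Homozygous L444P GD type 2 patient-derived lymphoblasts (GM08752) in RPMI-1640 with 15% FBS, seeded at 2 × 10^5 cells/well and exposed to compound for 3 days. Cells were washed with PBS and sonicated in water. Homogenate was assayed with 6 mM 4-methylumbelliferyl-β-D-glucopyranoside in 0.1 M citrate phosphate, pH 5.2, with 0.25% taurocholate and 0.1% Triton X-100, for 2 h at 37 °C. Fluorescence read at 355/460 nm, normalized to untreated cells, triplicate.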

Take `CCCCCCCCCN[C@@H]1[C@H](O)[C@@H](O)[C@H](O)[C@@H](O)[C@@H]1O`: in data set [1], the outcome was inactive. For the same compound, the figures for the inhibition in data set [2] and in data set [3] were 23% and 74%, respectively.

As to `CCCCCCCCCN(CCCCCCCCC)[C@@H]1[C@H](O)[C@H](O)[C@@H](O)[C@H](O)[C@H]1O.Cl`, in data set [1], the result was inactive. In data set [4], the Activity entry is “Non-toxic”. For the same compound, the inhibition in data set [5] was 56%. Further, the inhibition entry in data set [6] is “inactive”.

With `CCCCCCCCCN[C@H]1[C@H](O)[C@@H](O)[C@H](O)[C@@H](O)[C@@H]1OCCCCCCCCC.Cl`, in data set [4], the Activity result is on record as “Non-toxic”. In addition, the inhibition in data set [5] worked out at 56%. The same compound gave a fold change (FC) in data set [7] of 1.4. Further, the inhibition entry in data set [6] was “inactive”.

Turning to `CCCCCCCCCN[C@@H]1[C@H](O)[C@H](O)[C@@H](O)[C@H](O)[C@H]1O.Cl`, the “fold change (FC)” value in data set [8] was determined as 1.2.

Take `CCCCCCCCCN[C@H]1[C@H](O)[C@@H](O)[C@H](O)[C@@H](O)[C@@H]1O`: the outcome in data set [1] was inactive. This compound also displayed an inhibition in data set [2] of 23%.

Regarding `CCCCCCCCCN[C@H]1[C@H](O)[C@@H](O)[C@H](O)[C@@H](O)[C@@H]1OC.Cl`, the inhibition in data set [2] came out at 23%.

Turning to `CCCCCCCCCN[C@H]1[C@H](O)[C@@H](O)[C@H](O)[C@@H](O)[C@H]1OCCCCCCCCC.Cl`, the Activity result in data set [4] is “Non-toxic”. The results for the inhibition in data set [5] and in data set [3] were 56% and 74%, respectively. In data set [6], the inhibition result is “inactive”.

As for `CCCCCCCCCO[C@H]1[C@@H](N)[C@H](O)[C@@H](O)[C@H](O)[C@H]1O.Cl`, the “fold change (FC)” value in data set [8] is listed as 1.3. In data set [3], this compound showed an inhibition of 74%.

In turn, `CCCCCCCCCN[C@H]1[C@H](O)[C@@H](O)[C@H](O)[C@@H](O)[C@H]1OC.Cl` gave a fold change (FC) in data set [7] of 2.

By inhibition is commonly meant how much of the control response was suppressed.
